pKd: −log10 of the molar value. Where no end group is shown, it is not given here.
Columns and labels:
[1] = system: RAW 264.7 cells; assay: Cytotoxicity, WST-8 assay; assay type: cell-based; settings: 24 h
[2] = system: ICR mice; assay: In vivo toxicity; settings: for kidney histology, in words: 20 mg/kg, two doses for 3 d, hematoxylin and eosin
In short: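 Female ICR mice, n = 5 per group, received test compound i.p. at a low (5 mg/kg/day for 5 d) or high (20 mg/kg twice per day for 3 d) regimen. Serum creatinine, AST and ALT were measured and compared with controls by one-way ANOVA with Dunnett's test; mean ± SEM.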

[3] = system: E. coli K1-infected ICR mice; assay: E. coli K1 sepsis mouse model; assay type: in vivo
[4] = system: FITC-LPS binding to RAW 264.7 cells; assay: Flow cytometry of FITC-LPS binding to RAW 264.7 cells; assay type: cell-based; settings: posttreatment with 40 μM peptide, FITC-LPS 40 μg/mL, 30 min, 4 °C; MFI
In short: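 RAW 264.7 cells (10⁶) were exposed under serum-free conditions at 4 °C for 30 min to test compound (40 μM) or FITC-labelled E. coli O55:B5 LPS (40 μg/mL), given before or after the other. Cells were PBS-washed and surface fluorescence was read by flow cytometry as MFI (%). Three independent experiments, mean ± SEM, one-way ANOVA with Dunnett's test.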

[5] = target: T1, MD-2 (Homo sapiens, UniProt Q9Y6Y9); assay: SPR binding to MD-2
T1 sequence (Q9Y6Y9 19-160): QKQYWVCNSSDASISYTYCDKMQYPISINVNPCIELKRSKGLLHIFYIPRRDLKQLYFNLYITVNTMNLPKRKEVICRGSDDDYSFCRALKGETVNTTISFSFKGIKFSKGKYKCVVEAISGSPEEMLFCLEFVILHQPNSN

[6] = target: TLR4 (Homo sapiens, UniProt O00206); assay: SPR binding to TLR4
Sequence of TLR4 (Homo sapiens, UniProt O00206) (O00206 24-839): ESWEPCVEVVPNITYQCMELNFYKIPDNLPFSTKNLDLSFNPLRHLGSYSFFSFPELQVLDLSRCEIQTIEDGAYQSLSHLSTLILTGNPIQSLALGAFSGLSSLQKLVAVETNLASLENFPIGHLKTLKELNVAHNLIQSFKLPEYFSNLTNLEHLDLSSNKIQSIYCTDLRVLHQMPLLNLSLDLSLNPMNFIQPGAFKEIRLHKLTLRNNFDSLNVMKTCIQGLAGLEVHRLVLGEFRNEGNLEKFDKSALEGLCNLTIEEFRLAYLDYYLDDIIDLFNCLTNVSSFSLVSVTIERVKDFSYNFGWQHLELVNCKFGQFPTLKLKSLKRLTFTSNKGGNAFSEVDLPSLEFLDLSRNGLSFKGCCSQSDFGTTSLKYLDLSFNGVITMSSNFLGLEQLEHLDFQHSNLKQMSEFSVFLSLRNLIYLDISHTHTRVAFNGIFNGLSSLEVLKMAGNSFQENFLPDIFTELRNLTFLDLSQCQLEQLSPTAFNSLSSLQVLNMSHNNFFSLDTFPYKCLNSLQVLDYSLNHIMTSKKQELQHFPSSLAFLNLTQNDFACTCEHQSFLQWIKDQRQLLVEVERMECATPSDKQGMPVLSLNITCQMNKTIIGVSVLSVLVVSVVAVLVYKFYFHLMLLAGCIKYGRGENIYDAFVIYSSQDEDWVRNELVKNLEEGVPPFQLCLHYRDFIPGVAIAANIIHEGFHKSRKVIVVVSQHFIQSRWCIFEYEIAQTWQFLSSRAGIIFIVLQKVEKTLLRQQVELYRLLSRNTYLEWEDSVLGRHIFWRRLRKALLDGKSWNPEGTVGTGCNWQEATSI

[7] = target: TLR4/MD-2 (Homo sapiens, UniProt O00206+Q9Y6Y9); assay: SPR binding to TLR4/MD-2 complex
Sequence of TLR4/MD-2 (O00206 24-631 limits assumed): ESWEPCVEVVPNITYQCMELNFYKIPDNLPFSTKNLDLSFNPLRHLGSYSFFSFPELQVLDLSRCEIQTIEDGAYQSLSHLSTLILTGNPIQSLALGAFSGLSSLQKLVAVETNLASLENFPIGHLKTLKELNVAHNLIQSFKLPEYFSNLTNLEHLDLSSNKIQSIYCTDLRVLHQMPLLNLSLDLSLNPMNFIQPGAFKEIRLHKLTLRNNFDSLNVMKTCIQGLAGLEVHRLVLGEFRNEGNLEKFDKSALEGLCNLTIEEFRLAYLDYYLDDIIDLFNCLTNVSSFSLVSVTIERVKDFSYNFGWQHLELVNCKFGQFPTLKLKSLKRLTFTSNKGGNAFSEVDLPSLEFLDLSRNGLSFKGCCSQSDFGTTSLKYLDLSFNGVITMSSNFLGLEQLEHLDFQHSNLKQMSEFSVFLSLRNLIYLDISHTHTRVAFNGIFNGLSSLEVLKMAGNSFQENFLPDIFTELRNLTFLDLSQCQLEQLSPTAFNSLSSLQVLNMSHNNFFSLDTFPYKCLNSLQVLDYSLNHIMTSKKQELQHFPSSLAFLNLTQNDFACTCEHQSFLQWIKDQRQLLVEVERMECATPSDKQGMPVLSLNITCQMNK
Sequence of TLR4/MD-2 (Q9Y6Y9 17-160 limits assumed): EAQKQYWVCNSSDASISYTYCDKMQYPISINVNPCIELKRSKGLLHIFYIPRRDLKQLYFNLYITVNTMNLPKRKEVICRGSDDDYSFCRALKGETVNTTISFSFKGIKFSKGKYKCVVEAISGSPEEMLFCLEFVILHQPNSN

[8] = target: TLR4; settings: read-out: binding affinity of LPS to TLR4; cited from earlier work
[9] = target: MD-2; settings: read-out: binding affinity of LPS to MD-2; cited from earlier work
[10] = target: TLR4/MD-2 complex (human) (UniProt O00206); assay: SPR
Sequence of TLR4/MD-2 complex (human) (O00206 24-839, one chain of several): as the sequence (O00206 24-839) above

[11] = 20 mg/kg i.p. twice per day for 3 d, ICR mice, n = 5
[12] = 1 mg/kg i.p., E. coli K1 5 × 10^6 CFU/mouse, serum

In the case of Polymyxin B [PMB], the cell survival rate ([1]; 50 μM peptide) was 30.6%, the cell survival rate ([1]; 100 μM peptide) was 15.5% and the “elevation of blood urea nitrogen (BUN) level” value [2, 11] was 26.6%. For the same substance, the “elevation of serum creatinine level” value [2, 11] was 37.1%, the “increase of ALT level” value [2, 11] was 30.6% and the “increase of AST level” value [2, 11] was 17.8%. The “kidney histology, in words” value [2] was “notable kidney damage”, the “reduction of endotoxin levels” value ([3]; 1 mg/kg i.p., E. coli K1 5 × 10^6 CFU/mouse, 16 h later, n = 5) was 34.6% and the “ALT level reduced to” value [3, 12] was 19.4%. The “AST level reduced to” value [3, 12] was 25.7%, the “BUN level reduced to” value [3, 12] was 16.7% and the “serum and lung tissue levels of TNF-α and IL-6, in words” value ([3]; 1 mg/kg, compared to E. coli K1–infected control mice, ELISA) was “significantly reduced”. The “lung tissue histology, in words” value ([3]; 1 mg/kg, hematoxylin and eosin, neutrophil infiltration) was “significantly protected against lung damage” and the “competitive displacement of prebound LPS on RAW 264.7 cells” value [4] was “no competitive impact”.

For “RWKIFKKIEKVGRNVRDGIIKAGPAVAVVGQAATVVK-NH2 [Papiliocin]”, the cell survival rate ([1]; 50 μM peptide) was 100%, the cell survival rate ([1]; 100 μM peptide) was 78.0% and the pKd [5] was 5.96. The pKd [6] was 6.39, the “change in creatinine level compared to the control, in words” value ([2]; 5 mg/kg/day for 5 d and 20 mg/kg twice per day for 3 d, i.p.) was “neither lower dose of PMB nor any dose of papiliocin induced any aberrant changes in creatine level” and the “kidney histology, in words” value [2] was “did not show any signs of morphology changes in the kidneys”. For the same substance, the pKd [7] was 5.43, the kon ([7]; read-out: association rate, TLR4/MD-2 complex) was 3850 M⁻¹ s⁻¹ and the koff ([7]; read-out: dissociation rate, TLR4/MD-2 complex) was 0.0141 s⁻¹.

In the case of lipopolysaccharide [LPS], the pKd [8] is given as 4.85 and the pKd [9] is given as 5.06.

Work on papiliocin (peptide) yielded a koff [10] of 0.0141 s⁻¹ and a kon [10] of 3850 M⁻¹ s⁻¹.

In the case of papiliocin G23P (peptide), the fold lower affinity compared to papiliocin [10] was 100 fold.

Work on papiliocin P24G (peptide) yielded a fold lower affinity compared to papiliocin [10] of 10 fold.

Source: article PMC8915966 (Proceedings of the National Academy of Sciences of the …, 2022)
